Measurements from ChEMBL document CHEMBL1123103, “Pyrimidinones. 1. 2-Amino-5-halo-6-aryl-4(3H)-pyrimidinones. Interferon-inducing antiviral agents” (1985).
Activity calls are given as the source filed them. The calls are words filed in the database; no cut-off is given here.

What was measured:
[1] = tested on: Semliki Forest virus; experiment: Effective dose administered intraperitoneally againist Forest virus infected mice; type: functional, organism-based
In short: (§1)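 Drug was suspended in 0.9% NaCl or in a carboxymethylcellulose/polysorbate 80/benzyl alcohol/NaCl vehicle. Deaths were recorded daily for 6 days, with 24 mice per group. The ED50 is the minimal dose protecting 50% of mice, calculated by probit analysis.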

[2] = tested on: Semliki Forest virus; experiment: Effective dose administered perorally against Forest virus infected mice; type: functional, organism-based; in short: as §1
[3] = tested on: Semliki Forest virus; experiment: Effective dose administered subcutaneously against Forest virus infected mice; type: functional, organism-based; in short: as §1
[4] = tested on: Human alphaherpesvirus 1; experiment: Intraperitoneal administration against herpes simplex virus type-1 (HSV-1) infected mice; type: functional
In short: (§2)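 ICR or CD-1 mice got drug ip in saline as the total daily dose (mg/kg/day). It was split into doses at -40, -28, -20, -3 and +3 h relative to ip inoculation with 5.6×10^4 pfu HSV-1. Mice were followed for 22 days, 15/group. Protection index = (control mortality − treated mortality)/control mortality; >0.25 counted active. Only the lowest protective dose is recorded.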

[5] = tested on: Mus musculus; experiment: The compound was evaluated for the serum interferon response from a single 800 mg/kg intraperitoneal administration in vesicular stomatitis virus on […] cells; range 50-500; type: functional
In short: (§3)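 Mice got a single ip 800 mg/kg dose. Blood was drawn 3, 6, 8 and 12 h later from five mice per group and pooled. Interferon titer was measured by plaque reduction with vesicular stomatitis virus on L929 cells. Titer is the reciprocal serum dilution cutting plaques by 50% versus untreated cultures. Peak response within 24 h was banded: ≥2000, ~500-1000, ~50-500, ~10-50 U/mL.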

[6] = tested on: Semliki Forest virus; experiment: Antiviral activity against Forest virus (SFV); type: functional
In short: (§4)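 ICR or CD-1 mice of both sexes got one drug dose by the route in the line (ip, po or sc). The drug was a suspension in 0.9% NaCl or in a CMC/polysorbate 80/benzyl alcohol/NaCl vehicle. […] Deaths were recorded daily for 6 days, 24 mice/group. ED50 is the minimal dose protecting 50% of mice, by probit analysis.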

[7] = tested on: Semliki Forest virus; experiment: Effective dose administered perorally againist Forest virus infected mice; type: functional; details: po; in short: as §4
[8] = tested on: Semliki Forest virus; experiment: Effective dose administered subcutaneously againist Forest virus infected mice; type: functional; details: sc; in short: as §4
[9] = tested on: Mus musculus; experiment: The compound was evaluated for the serum interferon response from a single 800 mg/kg intraperitoneal administration in vesicular stomatitis virus on […] cells; range 500-1000 units/mL; type: functional; in short: as §3
[10] = tested on: Mus musculus; experiment: Protection index after intraperitoneal administration (50 mg/kg/day) against herpes simplex virus type-1 (HSV-1) infected mice [protection index=(control mortality-treated mortality)/control mortality]; type: functional; in short: as §2
[11] = tested on: Mus musculus; experiment: The compound was evaluated for the serum interferon response from a single 800 mg/kg intraperitoneal administration in vesicular stomatitis virus on […] cells; Range 500-1000 units/mL; type: functional; in short: as §3
[12] = tested on: Mus musculus; experiment: Evaluation for serum interferon response from a single 800 mg/kg intraperitoneal administration in vesicular stomatitis virus on […] cells; Range 10-50 units/mL; type: functional; in short: as §3
[13] = tested on: Vesicular stomatitis virus; experiment: Evaluation for serum interferon response from a single 800 mg/kg intraperitoneal administration in vesicular stomatitis virus on […] cells.; type: functional; in short: as §3
[14] = tested on: Mus musculus; experiment: Protection index after intraperitoneal administration (25 mg/kg/day) against herpes simplex virus type-1 (HSV-1) infected mice [protection index=(control mortality-treated mortality)/control mortality]; type: functional; in short: as §2

SMILES | Protection index [4] | ED50 [6] [mg/kg] | ED50 [7] [mg/kg] | ED50 [8] [mg/kg] | IFN [12] [units/mL] | other results
CN(C)c1ccc(-c2nc(N)nc(O)c2Br)cc1 | 0.13 | – | – | – | – | ED50 [1]: inactive; ED50 [2]: inactive; ED50 [3]: inactive
Nc1nc(O)c(I)c(-c2cccc(Br)c2)n1 | – | 65 | > 400 | 90 | – | IFN [5]: 500 mL
Nc1nc(O)c(I)c(-c2ccccc2F)n1 | – | 105 | > 400 | > 400 | – | IFN [9]: 500 units/mL; Protection index [10]: 0.67
Nc1nc(O)c(Cl)c(-c2cccc(F)c2F)n1 | 0.93 | 70 | 200 | – | – | IFN [11]: 500 units/mL
Nc1nc(O)c(Br)c(-c2ccc(Cl)cc2)n1 | – | 100 | > 400 | > 400 | 10 | –
Nc1nc(O)c(Br)c(-c2ccc(-c3ccccc3)cc2)n1 | – | – | – | – | – | ED50 [1]: inactive; ED50 [2]: inactive; ED50 [3]: inactive
Nc1nc(O)c(I)c(-c2ccco2)n1 | 0.28 | 135 | > 400 | > 400 | 10 | –
Cc1ccc(-c2nc(N)nc(O)c2Br)cc1 | – | 200 | – | – | 10 | –
Nc1nc(O)c(Cl)c(-c2cccc(F)c2)n1 | – | 30 | > 400 | 100 | – | IFN [13]: >=2000 ml; Protection index [14]: 0.61
CCCOc1cccc(-c2nc(N)nc(O)c2Br)c1 | 0.4 | 100 | > 400 | > 400 | 10 | –
Nc1nc(O)c(I)c(-c2cccc(F)c2)n1 | – | 10 | > 400 | 80 | – | IFN [11]: 500 units/mL; Protection index [14]: 0.25
Nc1nc(O)c(Cl)c(-c2cnccn2)n1 | 0.07 | 110 | 395 | > 400 | – | IFN [9]: 500 units/mL
CC(C)(C)c1ccc(-c2nc(N)nc(O)c2Br)cc1 | – | – | – | – | – | ED50 [1]: inactive; ED50 [2]: inactive; ED50 [3]: inactive
Nc1nc(O)c(I)c(-c2ccc(Cl)cc2)n1 | 0.27 | 110 | > 400 | > 400 | 10 | –
COc1cccc(-c2nc(N)nc(O)c2I)c1 | – | 40 | > 400 | > 400 | 10 | Protection index [10]: 0.54
CCCOc1cccc(-c2nc(N)nc(O)c2I)c1 | 0 | 100 | – | – | 10 | –
Nc1nc(O)c(I)c(-c2cnccn2)n1 | – | 275 | > 400 | > 400 | – | IFN [9]: 500 units/mL
Nc1nc(O)c(Cl)c(-c2ccc3ccccc3n2)n1 | 0.07 | – | – | – | – | ED50 [1]: inactive; ED50 [2]: inactive; ED50 [3]: inactive
Nc1nc(O)c(Br)c(-c2cccc3ccccc23)n1 | 0 | 40 | > 400 | > 400 | 10 | –

SMILES | Protection index [4] | ED50 [6] [mg/kg] | ED50 [7] [mg/kg] | ED50 [8] [mg/kg] | IFN [12] [units/mL] | other results
CC(C)(C)c1ccc(-c2nc(N)nc(O)c2I)cc1 | – | – | – | – | – | ED50 [1]: inactive; ED50 [2]: inactive; ED50 [3]: inactive
Nc1nc(O)c(I)c(-c2ccc3ccccc3n2)n1 | – | – | – | – | – | ED50 [1]: inactive; ED50 [2]: inactive; ED50 [3]: inactive
Nc1nc(O)c(Br)c(-c2ccc3ccccc3n2)n1 | 0.14 | – | – | – | – | ED50 [1]: inactive; ED50 [2]: inactive; ED50 [3]: inactive
Nc1nc(O)c(Br)c(-c2ccccc2F)n1 | – | 25 | > 400 | 200 | – | IFN [13]: 50 units/mL; Protection index [10]: 0.69
Nc1nc(O)c(I)c(-c2cccc(Cl)c2)n1 | 0.65 | 35 | > 400 | 250 | – | IFN [11]: 500 units/mL
Cc1ccccc1-c1nc(N)nc(O)c1Cl | 0.13 | 130 | > 400 | 350 | – | IFN [9]: 500 units/mL
Nc1nc(O)c(Br)c(-c2ccc(F)cc2)n1 | 0.46 | 160 | > 400 | > 400 | – | IFN [11]: 500 units/mL
CC(C)(C)c1ccc(-c2nc(N)nc(O)c2Cl)cc1 | – | – | – | – | – | ED50 [1]: inactive; ED50 [2]: inactive; ED50 [3]: inactive
Nc1nc(O)c(Cl)c(-c2ccccc2F)n1 | – | 105 | 105 | 115 | – | IFN [13]: >=2000 ml; Protection index [10]: 0.69
Nc1nc(O)c(I)c(-c2cccc3ccccc23)n1 | 0.18 | 70 | > 400 | > 400 | 10 | –
COc1cccc(-c2nc(N)nc(O)c2Cl)c1 | – | 15 | > 400 | 205 | – | IFN [13]: 50 units/mL; Protection index [10]: 0.92
Nc1nc(O)c(I)c(-c2ccc(-c3ccccc3)cc2)n1 | – | – | – | – | – | ED50 [1]: inactive; ED50 [2]: inactive; ED50 [3]: inactive
Nc1nc(O)c(Cl)c(-c2cc(F)ccc2F)n1 | – | 165 | > 400 | – | – | IFN [11]: 500 units/mL
Nc1nc(O)c(Br)c(-c2cc(Cl)cc(Cl)c2)n1 | – | 245 | > 400 | > 400 | 10 | –
CCCOc1cccc(-c2nc(N)nc(O)c2Cl)c1 | 0.13 | 40 | > 400 | – | 10 | –
COc1cccc(-c2nc(N)nc(O)c2Br)c1 | – | 10 | > 400 | 55 | – | IFN [13]: 50 units/mL; Protection index [10]: 0.62
Cc1ccc(-c2nc(N)nc(O)c2I)cc1 | – | 115 | > 400 | > 400 | 10 | –
Nc1nc(O)c(Br)c(-c2cccc(F)c2)n1 | – | 70 | 175 | 155 | – | IFN [13]: >=2000 ml; Protection index [14]: 0.64
